Source: PubChem BioAssay (several laboratories)
Mdm2 MdmX PPI: human Mdm2/MdmX binding inhibition. O15151+Q00987. SaOS-2 split-luciferase Mdm2/MdmX complementation, luminescence. inhibition, % at 8 µM. hit rate 3% among 330,000. AID 485346;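 active means inhibition of at least 50% at 8 µM in the primary screen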
Target sequence (O15151 whole entry, looked up): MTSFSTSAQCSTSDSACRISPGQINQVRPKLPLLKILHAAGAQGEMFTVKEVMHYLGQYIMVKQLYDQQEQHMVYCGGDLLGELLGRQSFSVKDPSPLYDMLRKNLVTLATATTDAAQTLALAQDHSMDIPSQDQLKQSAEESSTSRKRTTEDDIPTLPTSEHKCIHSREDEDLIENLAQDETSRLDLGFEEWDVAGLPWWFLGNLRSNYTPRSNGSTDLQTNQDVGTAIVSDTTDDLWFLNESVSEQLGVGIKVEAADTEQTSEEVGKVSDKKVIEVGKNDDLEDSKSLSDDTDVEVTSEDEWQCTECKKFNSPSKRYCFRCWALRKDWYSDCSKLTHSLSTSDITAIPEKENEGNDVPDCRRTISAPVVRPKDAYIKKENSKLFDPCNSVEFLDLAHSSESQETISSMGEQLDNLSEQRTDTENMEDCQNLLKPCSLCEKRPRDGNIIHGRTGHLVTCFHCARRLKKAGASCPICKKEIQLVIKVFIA
Target sequence (Q00987 whole entry, looked up): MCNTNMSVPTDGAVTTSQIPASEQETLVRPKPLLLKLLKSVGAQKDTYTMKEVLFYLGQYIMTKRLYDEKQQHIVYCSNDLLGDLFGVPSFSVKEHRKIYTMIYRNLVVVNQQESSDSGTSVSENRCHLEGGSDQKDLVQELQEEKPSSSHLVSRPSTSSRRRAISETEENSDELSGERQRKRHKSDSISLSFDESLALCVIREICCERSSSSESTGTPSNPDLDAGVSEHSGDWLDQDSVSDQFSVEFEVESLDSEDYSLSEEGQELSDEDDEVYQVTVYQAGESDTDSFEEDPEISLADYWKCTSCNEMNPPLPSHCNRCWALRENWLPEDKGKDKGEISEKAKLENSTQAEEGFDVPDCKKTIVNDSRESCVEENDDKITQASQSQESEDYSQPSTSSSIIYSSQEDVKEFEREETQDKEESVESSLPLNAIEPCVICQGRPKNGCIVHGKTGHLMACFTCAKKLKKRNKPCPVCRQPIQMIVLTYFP
T cruzi repl: T. cruzi replication inhibition; T. cruzi beta-gal in NIH3T3, luminescence, 90 h; inhibition, % (test concentration not listed); AID 1885; hit rate 1.4% among 300,000;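 active means mean inhibition across valid replicates above about 55%, limit read from the data; inconclusive means mean below that limit but half or more replicates reach it; inactive means mean below it, under half of replicates reach it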;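 further: signal also drops with host cell toxicity which is not excluded here; 0% = plate median of DMSO wells and 100% = zero luminescence signal; higher percent means less beta-gal luminescence so fewer parasites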
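System: NIH/3T3 fibroblasts plus reporter T. cruzi. Medium: DMEM plus 2% FBS. Probe or stimulus: 5000 reporter trypomastigotes per well. Compound: single 50 nL compound addition per well in DMSO. Incubation: co-culture of at least 90 h after 3 h attachment. Detection: GalScreen β-gal luminescence, detergent lysis, 60 min. Evaluation: parasite load inhibition, %.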
XBP1 UPR activ: adaptive UPR (XBP1) activation; CHO-XBP1 luciferase reporter, IRE1-XBP1 UPR activation, luminescence; percent of tunicamycin response, DMSO as zero; activation, % at 20 µM; hit rate 0.33% among 330,000; AID 463104;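 active means versus positive control, 20 µM dose yields 30% or more activation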;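 further: 100% = tunicamycin at 10 µg/mL and 0% = DMSO only wells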
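Assay system: CHO-XBP1 luciferase reporter cells; Schedule: 6 h treatment, 37 °C; Detection: glow luminescence from Steady-Glo reagent; Benchmarks: high control tunicamycin 10 µg/mL final, low control DMSO vehicle only.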
Beta cell apopt: blocks beta cell apoptosis; hit rate 0.8% among 300,000; protection from apoptosis, % (no concentration beside the values); INS-1E cytokine-induced death, ATP luminescence, 48 h; percent of positive-control rescue, neutral wells zero;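 active means Every replicate reaches about 75%, or at least half do and their mean reaches it too, limit read from the data; inconclusive means At least half of replicates reach the limit but their mean does not; inactive means Under half of replicates reach the limit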;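 further: 0% = cytokine-treated negative control wells and 100% = positive control rescue; higher means more ATP so stronger rescue from cytokine killing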
CSC inhib: cancer stem cell inhibition; inhibition, % at 7.5 µM; cancer stem cell-like cells viability, luminescence; hit rate 1.1% among 300,000; AID 2717; in the data active means inhibition above about 75%; inconclusive means no clear call, values can overlap the other calls; tested in HMLE shEcad cells
UPR CHOP act: activators of apoptotic arm of unfolded protein response (CHOP). activation, % at 10 µM. AID 449763. CHO-CHOP luciferase reporter, UPR activation, luminescence; percent of tunicamycin response over DMSO baseline. hit rate 0.34% among 330,000;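 active means at 10 µM dose, activation of 40% or more, normalized to positive control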;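 further: 100% = tunicamycin at 10 µg/mL and 0% = DMSO alone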
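assay system = CHO CHOP reporter cells | amount = 500 CHO-CHOP cells per well | buffer or medium = F12 with 10% FBS | incubation = 16-18 h cell attachment, then 6 h compound exposure, 37 °C | detection = luminescence read with Steady-Glo | read-out = percent activation relative to tunicamycin control | controls = tunicamycin high control, DMSO low control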
* marks the source's active call; other numbers are inactive results; ? = inconclusive; nt = no result shown. Sampled rows, rich in hits. Any-hit rate of the full collection: about 5%.

SMILES	Mdm2 MdmX PPI	T cruzi repl	XBP1 UPR activ	Beta cell apopt	CSC inhib	UPR CHOP act
CCn1cc(C(=O)NCc2ccco2)c(=O)c2cc(S(=O)(=O)N3CCC(C)CC3)ccc21	11	-29	-2	6	5	-1
Cc1ccc(CCN=c2c([N+](=O)[O-])nn(-c3ccccc3)n2O)cc1	-6	70*	-2	11	20	-2
O=S(=O)(NCC(c1cccnc1)N1CCN(Cc2ccccc2)CC1)c1ccc(Cl)cc1 (centres undefined)	15	58*	-4	0	11	0
O=S(=O)(c1ccccc1F)N1CCN(c2nc(-c3cccnc3)nc3ccccc23)CC1	-9	nt	2	-7	nt	4
O=C(Nc1ccc(F)cc1)C1CCC(CNc2c(N3CCCCC3)c(=O)c2=O)CC1 (centres undefined)	-10	-7	-2	4	-3	0
Cc1nc2ccccc2c2oc(C(=O)Nc3ccc4c(c3)OCCO4)cc12	17	17	3	25	-5	0
S=C(Nc1ccccc1Cl)N1CCCCCC1	-18	1	1	1	-4	5
Cc1c(CCOC(=O)c2ccccc2)sc[n+]1CC(=O)c1ccc(Br)cc1	12	-2	-5	6	nt	1
CNC(=O)c1cccc(NC(=O)c2cc(-c3ccccc3)nc3c2cnn3C(C)C)c1	38	nt	3	6	32	4
O=C(CCN1C(=O)/C(=C/c2ccccc2)SC1=S)NCCCN1CCOCC1	-11	55*	-4	-7	42	2
Cc1ccc(NC(=O)C2CCCO2)c(Br)c1 (centres undefined)	-12	-1	-1	-10	9	2
CN(C)C(=S)Nc1nc2ccccc2s1	nt	57*	nt	nt	nt	nt
COc1cc2c(cc1OC)-c1c(OC)c(OC)cc3ccnc(c13)C2=O	30	21	1	112*	61	-2
O=C(NC(=S)Nc1cc(S(=O)(=O)N2CCOCC2)ccc1N1CCOCC1)C1CCCC1	31	-1	-2	0	4	0
Cc1ccc(-c2cc(C(=O)N3N=C(C(F)F)CC3(O)C(F)F)c3ccccc3n2)cc1C (centres undefined)	40	64*	4	7	98*	7
CC(=O)N(CCC(Cc1ccccc1)c1ccc2c(c1)OCO2)Cc1ccc(Cl)cc1 (centres undefined)	26	64*	2	0	-5	2
O=C(CC(=O)c1ccccc1)Nc1ccccc1C(F)(F)F	15	-7	-1	3	-6	3
COc1ccc(/C=N\NC(=O)c2ccccc2F)cc1COc1ccc(F)cc1	31	-11	-1	-5	11	1
CCc1ccc(C2=NNC(=Nc3cccc(S(=O)(=O)N(C)C)c3)SC2)cc1	36	41	1	120*	10	0
C=CCN(c1ccccc1)S(=O)(=O)c1cccc(C(=O)N2CC(C)CC(C)C2)c1 (centres undefined)	32	21	-6	7	-4	-1
Cc1ccc(C)c(S(=O)(=O)NCc2ccc(C(=O)N3CCC(Cc4ccccc4)CC3)cc2)c1	36	64*	-1	5	37	1
Cc1ccccc1NC(=S)N1CCN(c2ccccc2)CC1	2	-4	-3	-6	-27	2
CC1(C)CC2CC(C)(CN2C(=O)c2ccc([N+](=O)[O-])cc2[N+](=O)[O-])C1 (centres undefined)	-2	97*	-1	-3	-6	1
COc1ccccc1-c1csc2ncnc(Sc3nnnn3C)c12	47	nt	0	-23	-4	0
C=CCn1c(=O)c(C(=O)NCCc2ccccc2)c(O)c2ccccc21	-4	12	-2	9	116*	2
SMILES	Mdm2 MdmX PPI	T cruzi repl	XBP1 UPR activ	Beta cell apopt	CSC inhib	UPR CHOP act
C#C[C@]1(O)CC[C@H]2[C@@H]3CCc4cc(OC)ccc4[C@H]3CC[C@@]21C	2	10	0	-1	2	8
CC(C)N(C(=O)COC(=O)c1cccc(N(C)C)c1)c1ccccc1	14	-3	-2	nt	3	-1
CCOc1ncccc1C(=O)Nc1cc(S(=O)(=O)N2CCOCC2)ccc1OCC(F)(F)F	24	nt	10	-11	-6	2
CN(CCNC(=O)C1CC(=O)N(c2ccc(F)c(Cl)c2)C1)Cc1ccccc1 (centres undefined)	10	60*	-1	-2	2	0
Cc1ccc(-n2nnnc2SCC(=O)c2cc(C)n(CC3CCCO3)c2C)cc1 (centres undefined)	-2	58*	-1	-7	10	-2
O=C(N/N=C/c1ccc(O)cc1O)C(=O)N/N=C/c1ccc(O)cc1O	22	-13	-4	2	55	3
Cc1ccccc1-c1nc(CN2CCC(C(=O)NCCCN3CCCC3)CC2)c(C)o1	44	39	1	2	-1	1
Cc1cc(C)nc(-n2ncc3c2CC(c2cccc(Cl)c2)CC3=O)n1 (centres undefined)	29	8	2	-12	81*	1
Cc1cccc(-n2cc(CN(C)Cc3nccn3C)c(-c3cccc(F)c3)n2)c1	33	65*	0	-3	103*	2
Nc1c(C(=O)Nc2ccc(S(=O)(=O)N3CCCC3)cc2)sc2nc3cc4c(cc3cc12)CCC4	nt	35	nt	100*	6	nt
COc1ccc(CCN2C(=O)c3ccccc3NC2c2cc(Cl)c(O)c(OC)c2)cc1 (centres undefined)	42	-7	2	5	71	1
CCOC(=O)C1CN(S(=O)(=O)c2ccc(C)cc2)C1	-11	-7	-2	-1	-7	0
CCCCCCCNC(=O)C1(CC2CC(c3cccc(Br)c3)=NO2)CCN(C(=O)c2ccccc2)CC1 (centres undefined)	14	61*	-1	4	-4	0
CCc1cc2cc(C)cc(C)c2nc1SCC(=O)N1CCN(C(=O)c2ccco2)CC1	17	nt	-3	1	116*	-4
COc1ccc(C(=O)OC2CCN(C)CC2)cc1	6	55*	-2	-6	51	-3
CCOC(=O)C(=O)NNc1ccc(Cl)cc1	-19	48	-1	-1	82*	-3
CCOc1cc(/C=C2/C(=O)ON=C2C)ccc1OCc1ccc(F)cc1	30	-3	18	-5	31	24
